Results as given in ChEMBL document CHEMBL1137681, “Design, synthesis and characterization of N9/N7-substituted 6-aminopurines as VEGF-R and EGF-R inhibitors” (Eur J Med Chem, 2009).
pIC50: −log10 of the molar value. Activity calls are given as the source filed them. The rule behind the calls is not given here.

What was measured:
[1] = molecular target: RAC-alpha serine/threonine-protein kinase (Homo sapiens) (UniProt P31749); experiment: Inhibition of AKT1 up to 100 uM
Procedure, shortened: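 Radiometric kinase assay with recombinant AKT1 (50–400 ng) and GSK3(14-27) peptide substrate. Incubated 80 min at 30 °C, stopped with 2% H3PO4, washed with 0.9% NaCl. IC50 from 10 concentrations in singlicate.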

[2] = molecular target: Aurora kinase B (Homo sapiens, UniProt Q96GD4); experiment: Inhibition of Aurora B
Sequence of Aurora kinase B (Q96GD4 whole entry): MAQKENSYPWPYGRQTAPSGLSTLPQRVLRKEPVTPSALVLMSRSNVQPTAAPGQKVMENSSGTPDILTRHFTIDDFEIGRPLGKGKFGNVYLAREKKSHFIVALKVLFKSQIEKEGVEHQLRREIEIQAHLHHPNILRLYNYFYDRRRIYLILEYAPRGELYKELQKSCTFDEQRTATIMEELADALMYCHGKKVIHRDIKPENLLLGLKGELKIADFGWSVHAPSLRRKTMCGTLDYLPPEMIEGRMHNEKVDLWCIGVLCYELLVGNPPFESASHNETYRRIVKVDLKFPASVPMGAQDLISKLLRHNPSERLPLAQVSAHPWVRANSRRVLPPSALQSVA
Procedure, shortened: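 Buffer was HEPES-NaOH pH 7.5 with MgCl2, MnCl2, vanadate, DTT, PEG20000 and 1% DMSO. Run 80 min at 30 °C, quenched with 2% H3PO4, NaCl-washed, then scintillation-counted. IC50 fitted from 10 concentrations tested once each.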

[3] = molecular target: Epidermal growth factor receptor (Homo sapiens, UniProt P00533); experiment: Inhibition of EGFR
[4] = molecular target: T1, Ephrin type-B receptor 4 (Homo sapiens) (UniProt P54760); experiment: Inhibition of EPHB4 up to 100 uM
T1 sequence (whole entry): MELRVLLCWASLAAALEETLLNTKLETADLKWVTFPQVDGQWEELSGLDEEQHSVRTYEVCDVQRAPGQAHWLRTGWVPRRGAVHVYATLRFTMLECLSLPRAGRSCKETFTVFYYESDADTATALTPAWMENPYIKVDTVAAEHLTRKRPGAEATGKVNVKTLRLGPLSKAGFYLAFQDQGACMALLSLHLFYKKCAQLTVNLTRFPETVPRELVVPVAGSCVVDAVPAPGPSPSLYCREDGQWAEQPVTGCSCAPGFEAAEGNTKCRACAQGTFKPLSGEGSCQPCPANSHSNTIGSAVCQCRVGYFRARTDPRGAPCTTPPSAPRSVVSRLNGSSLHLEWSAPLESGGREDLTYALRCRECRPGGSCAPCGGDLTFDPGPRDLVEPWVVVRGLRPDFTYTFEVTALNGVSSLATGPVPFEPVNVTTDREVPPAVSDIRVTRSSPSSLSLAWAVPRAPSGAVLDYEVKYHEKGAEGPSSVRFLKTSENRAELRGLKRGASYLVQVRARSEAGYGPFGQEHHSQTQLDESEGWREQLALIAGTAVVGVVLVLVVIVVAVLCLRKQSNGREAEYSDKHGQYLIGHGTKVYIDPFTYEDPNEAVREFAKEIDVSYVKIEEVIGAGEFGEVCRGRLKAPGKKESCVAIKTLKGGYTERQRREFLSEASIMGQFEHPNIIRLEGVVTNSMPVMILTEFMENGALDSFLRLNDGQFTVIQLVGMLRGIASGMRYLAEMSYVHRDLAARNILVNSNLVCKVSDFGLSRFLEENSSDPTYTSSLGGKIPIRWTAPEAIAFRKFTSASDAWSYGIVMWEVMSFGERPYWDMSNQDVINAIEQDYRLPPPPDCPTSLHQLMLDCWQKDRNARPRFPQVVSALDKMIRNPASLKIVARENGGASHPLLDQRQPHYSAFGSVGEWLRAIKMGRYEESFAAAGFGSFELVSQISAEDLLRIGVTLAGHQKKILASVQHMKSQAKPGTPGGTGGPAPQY
Procedure, shortened: (§1)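 Buffer: HEPES-NaOH pH 7.5, Mg2+/Mn2+, vanadate, DTT, PEG20000, 1% DMSO. Incubated 30 °C for 80 min, stopped with 2% H3PO4, washed, and scintillation-counted. IC50 from 10 concentrations in singlicate.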

[5] = molecular target: Focal adhesion kinase 1 (Homo sapiens) (UniProt Q05397); experiment: Inhibition of FAK up to 100 uM; procedure, shortened: as §1
[6] = molecular target: Insulin-like growth factor 1 receptor (Homo sapiens) (UniProt P08069); experiment: Inhibition of IGF1R up to 100 uM; procedure, shortened: as §1
Sequence of Insulin-like growth factor 1 receptor (Homo sapiens) (P08069 31-736 limits assumed): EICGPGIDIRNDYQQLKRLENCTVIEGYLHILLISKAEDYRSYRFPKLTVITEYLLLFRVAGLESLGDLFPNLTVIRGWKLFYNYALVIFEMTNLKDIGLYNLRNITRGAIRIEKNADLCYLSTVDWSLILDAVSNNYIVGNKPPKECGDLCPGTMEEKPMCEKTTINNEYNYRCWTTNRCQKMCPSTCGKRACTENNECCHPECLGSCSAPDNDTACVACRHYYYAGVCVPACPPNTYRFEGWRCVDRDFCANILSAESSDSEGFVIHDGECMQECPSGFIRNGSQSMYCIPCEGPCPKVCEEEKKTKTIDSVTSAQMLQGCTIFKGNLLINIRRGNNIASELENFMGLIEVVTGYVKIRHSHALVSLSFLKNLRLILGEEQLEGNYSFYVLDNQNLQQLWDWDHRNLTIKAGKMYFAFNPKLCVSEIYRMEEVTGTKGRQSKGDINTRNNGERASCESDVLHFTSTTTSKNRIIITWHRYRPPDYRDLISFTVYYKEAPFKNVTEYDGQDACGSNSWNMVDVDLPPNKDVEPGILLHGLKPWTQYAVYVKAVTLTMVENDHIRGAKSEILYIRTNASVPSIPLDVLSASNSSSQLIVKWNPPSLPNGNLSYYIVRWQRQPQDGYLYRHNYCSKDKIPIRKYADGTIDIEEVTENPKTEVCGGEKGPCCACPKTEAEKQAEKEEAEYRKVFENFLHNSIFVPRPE
Sequence of Insulin-like growth factor 1 receptor (Homo sapiens) (P08069 741-1367 limits assumed): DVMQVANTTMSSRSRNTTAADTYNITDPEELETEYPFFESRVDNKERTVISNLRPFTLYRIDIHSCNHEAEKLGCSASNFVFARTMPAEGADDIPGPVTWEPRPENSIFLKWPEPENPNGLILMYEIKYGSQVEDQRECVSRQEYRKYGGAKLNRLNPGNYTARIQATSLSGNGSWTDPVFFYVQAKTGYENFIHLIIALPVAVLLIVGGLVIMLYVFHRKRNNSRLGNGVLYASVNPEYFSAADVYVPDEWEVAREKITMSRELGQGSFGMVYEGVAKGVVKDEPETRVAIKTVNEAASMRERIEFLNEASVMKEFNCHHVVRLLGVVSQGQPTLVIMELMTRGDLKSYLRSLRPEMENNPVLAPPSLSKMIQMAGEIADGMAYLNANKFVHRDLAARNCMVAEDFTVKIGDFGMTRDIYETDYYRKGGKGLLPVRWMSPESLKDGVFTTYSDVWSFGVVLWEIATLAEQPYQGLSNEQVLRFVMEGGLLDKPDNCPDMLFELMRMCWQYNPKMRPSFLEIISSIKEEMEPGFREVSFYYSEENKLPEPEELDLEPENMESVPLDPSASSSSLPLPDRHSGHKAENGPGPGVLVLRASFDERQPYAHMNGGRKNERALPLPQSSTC

[7] = molecular target: Vascular endothelial growth factor receptor 3 (Homo sapiens, UniProt P35916); experiment: Inhibition of VEGFR3
Sequence of Vascular endothelial growth factor receptor 3 (P35916 whole entry): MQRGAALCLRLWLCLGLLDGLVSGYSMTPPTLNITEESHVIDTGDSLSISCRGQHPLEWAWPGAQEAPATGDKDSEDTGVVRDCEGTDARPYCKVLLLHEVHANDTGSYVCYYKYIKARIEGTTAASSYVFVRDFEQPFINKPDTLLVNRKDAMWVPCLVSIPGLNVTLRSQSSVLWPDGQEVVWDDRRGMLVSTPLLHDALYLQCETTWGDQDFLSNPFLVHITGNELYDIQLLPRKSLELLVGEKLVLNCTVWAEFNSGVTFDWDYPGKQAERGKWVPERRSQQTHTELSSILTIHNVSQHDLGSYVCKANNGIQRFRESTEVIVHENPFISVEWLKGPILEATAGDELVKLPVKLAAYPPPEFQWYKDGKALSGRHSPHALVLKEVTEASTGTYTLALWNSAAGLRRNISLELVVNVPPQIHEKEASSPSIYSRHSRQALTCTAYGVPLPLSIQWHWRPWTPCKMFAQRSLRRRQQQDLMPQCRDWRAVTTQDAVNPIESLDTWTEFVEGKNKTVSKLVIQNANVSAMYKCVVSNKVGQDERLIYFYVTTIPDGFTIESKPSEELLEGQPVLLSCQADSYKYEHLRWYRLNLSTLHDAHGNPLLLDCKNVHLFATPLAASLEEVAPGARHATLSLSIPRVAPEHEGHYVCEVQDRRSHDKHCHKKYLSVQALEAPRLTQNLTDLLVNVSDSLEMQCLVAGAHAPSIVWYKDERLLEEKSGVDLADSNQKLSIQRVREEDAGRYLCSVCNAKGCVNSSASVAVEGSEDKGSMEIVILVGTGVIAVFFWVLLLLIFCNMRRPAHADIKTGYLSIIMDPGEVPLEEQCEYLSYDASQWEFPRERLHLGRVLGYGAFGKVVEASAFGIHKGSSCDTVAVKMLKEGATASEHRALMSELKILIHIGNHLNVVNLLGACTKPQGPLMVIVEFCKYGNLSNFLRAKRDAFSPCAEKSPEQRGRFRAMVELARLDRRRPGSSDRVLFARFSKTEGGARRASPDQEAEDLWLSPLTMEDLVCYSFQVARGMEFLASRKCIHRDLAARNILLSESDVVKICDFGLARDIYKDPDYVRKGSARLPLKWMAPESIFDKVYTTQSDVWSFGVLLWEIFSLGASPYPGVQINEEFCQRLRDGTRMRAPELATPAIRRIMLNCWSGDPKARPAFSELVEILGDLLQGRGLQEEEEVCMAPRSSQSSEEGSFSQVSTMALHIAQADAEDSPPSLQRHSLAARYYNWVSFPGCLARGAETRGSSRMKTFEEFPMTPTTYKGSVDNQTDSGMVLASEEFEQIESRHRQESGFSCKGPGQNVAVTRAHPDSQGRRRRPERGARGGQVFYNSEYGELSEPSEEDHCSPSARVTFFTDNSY

[8] = molecular target: Insulin receptor (Homo sapiens) (UniProt P06213); experiment: Inhibition of INSR up to 100 uM
Sequence of Insulin receptor (Homo sapiens) (P06213 28-758 limits assumed): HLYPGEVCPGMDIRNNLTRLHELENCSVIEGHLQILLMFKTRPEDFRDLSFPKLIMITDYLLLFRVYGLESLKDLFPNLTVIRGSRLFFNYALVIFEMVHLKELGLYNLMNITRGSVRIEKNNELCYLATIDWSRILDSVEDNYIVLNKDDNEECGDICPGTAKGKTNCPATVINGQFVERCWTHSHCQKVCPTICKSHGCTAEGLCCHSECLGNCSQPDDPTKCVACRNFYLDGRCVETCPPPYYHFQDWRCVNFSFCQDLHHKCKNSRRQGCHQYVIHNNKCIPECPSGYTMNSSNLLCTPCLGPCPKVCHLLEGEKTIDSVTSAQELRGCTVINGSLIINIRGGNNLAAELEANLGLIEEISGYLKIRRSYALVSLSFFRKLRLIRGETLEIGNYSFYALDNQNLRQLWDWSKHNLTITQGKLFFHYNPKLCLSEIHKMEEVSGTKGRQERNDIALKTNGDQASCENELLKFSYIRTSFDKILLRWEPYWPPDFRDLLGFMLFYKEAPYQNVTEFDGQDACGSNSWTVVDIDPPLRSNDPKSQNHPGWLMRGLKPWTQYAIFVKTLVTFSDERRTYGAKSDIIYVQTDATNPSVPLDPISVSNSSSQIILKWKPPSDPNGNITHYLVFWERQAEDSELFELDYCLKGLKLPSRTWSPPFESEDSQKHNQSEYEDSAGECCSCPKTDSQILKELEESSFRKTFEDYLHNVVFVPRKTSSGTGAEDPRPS
Sequence of Insulin receptor (Homo sapiens) (P06213 763-1382 limits assumed): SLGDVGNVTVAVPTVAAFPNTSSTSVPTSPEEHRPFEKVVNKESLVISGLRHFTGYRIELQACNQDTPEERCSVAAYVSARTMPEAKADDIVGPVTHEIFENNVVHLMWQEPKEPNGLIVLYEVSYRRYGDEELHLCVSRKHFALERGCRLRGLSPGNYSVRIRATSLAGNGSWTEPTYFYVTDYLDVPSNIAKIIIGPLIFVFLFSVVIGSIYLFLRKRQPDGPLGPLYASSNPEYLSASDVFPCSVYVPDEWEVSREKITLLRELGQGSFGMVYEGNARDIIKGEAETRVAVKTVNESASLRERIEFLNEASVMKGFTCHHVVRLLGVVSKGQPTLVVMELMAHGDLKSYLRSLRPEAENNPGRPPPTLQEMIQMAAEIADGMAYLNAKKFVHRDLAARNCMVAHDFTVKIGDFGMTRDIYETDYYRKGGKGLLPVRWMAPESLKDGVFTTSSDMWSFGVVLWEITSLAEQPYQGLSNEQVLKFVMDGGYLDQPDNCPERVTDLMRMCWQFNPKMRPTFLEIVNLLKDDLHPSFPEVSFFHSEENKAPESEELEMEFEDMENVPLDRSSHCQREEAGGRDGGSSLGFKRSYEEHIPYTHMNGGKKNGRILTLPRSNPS

[9] = molecular target: Platelet-derived growth factor receptor beta (Homo sapiens) (UniProt P09619); experiment: Inhibition of PDGFRbeta up to 100 uM
[10] = molecular target: Serine/threonine-protein kinase PLK1 (Homo sapiens) (UniProt P53350); experiment: Inhibition of PLK1 up to 100 uM
Sequence of Serine/threonine-protein kinase PLK1 (Homo sapiens) (P53350 whole entry): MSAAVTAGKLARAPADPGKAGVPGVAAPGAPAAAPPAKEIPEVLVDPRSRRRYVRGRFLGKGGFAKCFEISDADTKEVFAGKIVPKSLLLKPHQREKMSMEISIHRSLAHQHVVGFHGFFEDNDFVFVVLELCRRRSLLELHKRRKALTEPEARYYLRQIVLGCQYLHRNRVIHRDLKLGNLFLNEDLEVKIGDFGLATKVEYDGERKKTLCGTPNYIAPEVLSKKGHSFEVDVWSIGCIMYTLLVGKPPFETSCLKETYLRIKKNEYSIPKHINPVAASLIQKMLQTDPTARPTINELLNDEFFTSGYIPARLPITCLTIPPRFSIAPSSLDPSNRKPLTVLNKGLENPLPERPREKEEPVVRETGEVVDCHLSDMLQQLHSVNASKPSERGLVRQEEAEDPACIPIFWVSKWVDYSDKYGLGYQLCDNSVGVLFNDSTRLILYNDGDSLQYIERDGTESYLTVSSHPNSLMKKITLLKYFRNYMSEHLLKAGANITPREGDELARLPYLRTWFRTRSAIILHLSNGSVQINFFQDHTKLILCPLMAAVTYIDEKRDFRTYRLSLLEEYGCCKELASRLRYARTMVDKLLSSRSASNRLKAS
Procedure, shortened: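 Run in HEPES-NaOH pH 7.5 with MgCl2, MnCl2, orthovanadate, DTT, PEG20000 and 1% DMSO at 30 °C for 80 min. IC50 from 10 concentrations, singlicate.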

[11] = molecular target: T2, Serine/threonine-protein kinase PLK4 (Homo sapiens) (UniProt O00444); experiment: Inhibition of SAK up to 100 uM
T2 sequence (whole entry): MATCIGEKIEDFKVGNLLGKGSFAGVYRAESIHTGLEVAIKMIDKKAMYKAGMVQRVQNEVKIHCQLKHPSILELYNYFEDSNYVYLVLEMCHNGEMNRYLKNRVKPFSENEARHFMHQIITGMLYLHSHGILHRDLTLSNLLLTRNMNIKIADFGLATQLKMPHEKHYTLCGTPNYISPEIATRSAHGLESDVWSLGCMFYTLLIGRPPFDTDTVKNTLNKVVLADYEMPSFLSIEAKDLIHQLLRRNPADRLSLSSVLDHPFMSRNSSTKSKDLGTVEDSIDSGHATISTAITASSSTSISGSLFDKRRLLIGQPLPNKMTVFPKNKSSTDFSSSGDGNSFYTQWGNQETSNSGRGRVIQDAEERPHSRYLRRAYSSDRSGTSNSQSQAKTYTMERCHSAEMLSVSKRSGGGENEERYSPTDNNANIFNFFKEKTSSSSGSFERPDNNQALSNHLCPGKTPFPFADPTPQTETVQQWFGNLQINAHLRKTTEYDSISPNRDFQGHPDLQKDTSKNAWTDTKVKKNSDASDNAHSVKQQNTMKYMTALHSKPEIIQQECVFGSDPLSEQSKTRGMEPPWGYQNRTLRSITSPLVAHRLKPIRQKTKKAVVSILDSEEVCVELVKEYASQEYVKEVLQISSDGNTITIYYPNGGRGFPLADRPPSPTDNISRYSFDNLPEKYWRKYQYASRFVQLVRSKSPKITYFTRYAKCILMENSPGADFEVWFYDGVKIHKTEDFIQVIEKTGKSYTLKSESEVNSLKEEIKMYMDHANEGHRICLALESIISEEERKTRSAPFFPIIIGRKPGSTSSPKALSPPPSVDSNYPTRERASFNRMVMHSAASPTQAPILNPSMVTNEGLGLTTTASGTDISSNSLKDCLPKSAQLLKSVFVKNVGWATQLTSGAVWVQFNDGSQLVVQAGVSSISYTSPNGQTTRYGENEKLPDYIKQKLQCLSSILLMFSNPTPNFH

[12] = molecular target: Vascular endothelial growth factor receptor 2 (Homo sapiens, UniProt P35968); experiment: Inhibition of VEGFR2
[13] = molecular target: Angiopoietin-1 receptor (Homo sapiens, UniProt Q02763); experiment: Inhibition of TIE2
[14] = molecular target: MAP kinase-interacting serine/threonine-protein kinase 1 (Homo sapiens) (UniProt Q9BUB5); experiment: Inhibition of MNK1 at 10 uM

Structure (SMILES)	inhibition [1]	inhibition [2]	pIC50 [3]	inhibition [4]	inhibition [5]	inhibition [6]	inhibition [7]	inhibition [8]	inhibition [9]	inhibition [10]	inhibition [11]	inhibition [12]	inhibition [13]	pIC50 [12]	inhibition [3]	pIC50 [13]	inhibition [14]	pIC50 [7]	pIC50 [2]
Nc1ncnc2ncn(CC(=O)c3ccccc3)c12	inactive	inactive		inactive	inactive	inactive		inactive	inactive	inactive	inactive	inactive	inactive						
CN(C)c1ncnc2c1ncn2CC(=O)c1c[nH]c2ccccc12	inactive	inactive		inactive	inactive	inactive	inactive	inactive	inactive	inactive	inactive	inactive	inactive		inactive				
Nc1ncnc2ncn(CC(=O)c3c[nH]c4ccccc34)c12	inactive	inactive		inactive	inactive	inactive	inactive	inactive	inactive	inactive	inactive			4.52		4.02	inactive		
COc1ncnc2ncn(CC(=O)c3ccccc3)c12	inactive	inactive		inactive	inactive	inactive	inactive	inactive	inactive	inactive	inactive	inactive	inactive		inactive				

Other lines, results leading:

inhibition [1]	inhibition [2]	pIC50 [3]	inhibition [4]	inhibition [5]	inhibition [6]	inhibition [7]	inhibition [8]	inhibition [9]	inhibition [10]	inhibition [11]	inhibition [12]	inhibition [13]	pIC50 [12]	inhibition [3]	pIC50 [13]	inhibition [14]	pIC50 [7]	pIC50 [2]	Structure (SMILES)
inactive	inactive	4.12	inactive	inactive	inactive	inactive	inactive	inactive	inactive	inactive									Nc1ncnc2c1ncn2CC(=O)c1ccccc1
inactive	inactive	4.05	inactive	inactive	inactive	inactive	inactive	inactive	inactive	inactive	inactive	inactive							Nc1ncnc2c1ncn2CC(=O)c1ccccn1
inactive	inactive	4.03	inactive	inactive	inactive	inactive	inactive	inactive	inactive	inactive		inactive	4.24						Nc1ncnc2c1ncn2CC(=O)c1cccnc1
inactive	inactive		inactive	inactive	inactive		inactive	inactive	inactive	inactive		inactive	4.60	inactive			4.35		COc1ncnc2c1ncn2CC(=O)c1ccccc1
inactive		4.46	inactive	inactive	inactive	inactive	inactive	inactive	inactive	inactive			4.09		4.07	73%		4.16	Nc1ncnc2c1ncn2CC(=O)c1c[nH]c2ccccc12
